Reference: PMC6440678 (Clinical and Translational Science, 2018)

Columns and labels:
Berkeley SCD mouse model = conditions: administered after a challenge; cited from earlier work
[1] = tested on: hospitalized patients with SCD and VOC; conditions: randomized, placebo‐controlled; cited from earlier work
[2] = tested on: cGMP in mouse brain tissue; conditions: systemic administration; cited from earlier work
[3] = Plasma pharmacokinetics of PF‐04447943, phase Ib study; format: in vivo, human; conditions: for AUC0−12 (dn) / Cmax (dn): dose normalized to 1 mg; for AUC0−12 (dn) / Cmax (dn) / Cmax: geometric mean (geometric %CV); for Tmax / Cmax / AUC(0-t): human, plasma; for Tmax / Cmax: oral; for AUC(0-t): po
Townes SCD mice = conditions: PF‐04447943 alone, pretreatment; cited from earlier work
HbF and Hb levels = assay: Hematology; format: in vivo, human; conditions: day 29, 5‐mg or 25‐mg twice‐daily groups
In short: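 Stable SCD patients randomized 3:1 active:placebo to oral test compound 5 mg or 25 mg or placebo, twice daily ~12 h apart with water for 29 (+1) days. HbF (%) was measured centrally at baseline and before dosing on day 29. Baseline HbF was classed low (<10%) or high (≥10%), split at the sample median.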

[4] = tested on: neutrophil‐platelet and monocyte‐platelet aggregates; assay: Leukocyte‐platelet aggregates by flow cytometry in SCD patients; format: in vivo, human; conditions: day 29, 25 mg twice daily
In short: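 Citrated whole blood was taken before dosing on days 1, 2, 7, 14, 21 and 29 and at baseline. Within 30 min it was mixed with FacsLysing solution and refrigerated, then spun 5 min at 500 g. Cells were resuspended in HEPES/NaCl/0.5% BSA, pH 7.4, and stained with PC5-anti-CD14 plus PE-CD42a or isotype. Flow cytometry reported aggregates as % cells and size as CD42a MFI. Day-29 percent change was estimated by repeated-measures model, with Holm-Bonferroni-adjusted P.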

[5] = tested on: cGMP in cerebral spinal fluid; conditions: systemic administration; cited from earlier work
[6] = tested on: patients with stable sickle cell disease; assay: Safety and tolerability, phase Ib study; format: in vivo, human
plasma cGMP = assay: Plasma cGMP levels in SCD patients; format: in vivo, human; conditions: PF‐04447943 treatment, current study (data not shown)
[7] = 5 mg twice daily, % of patients

Compound: C[C@@H]1O[C@@H](O[C@@H]2[C@@H](NC(=O)c3cc(=O)[nH]c(=O)[nH]3)C[C@@H](C(=O)NCCNC(=O)COCCOCC(=O)Nc3cc(S(=O)(=O)O)cc4cc(S(=O)(=O)O)cc(S(=O)(=O)O)c34)C[C@H]2O[C@@H]2O[C@H](CO)[C@H](O)[C@H](O[C@@H](CC3CCCCC3)C(=O)O)[C@H]2OC(=O)c2ccccc2)[C@@H](O)[C@H](O)[C@@H]1O [rivipansel]
- leukocyte adhesion (Berkeley SCD mouse model): reduced leukocyte adhesion
- time to VOC resolution, length of stay, parenteral opioid requirement [1]: trends toward improved

Compound: C[C@@H]1CN(Cc2ncccn2)C[C@H]1c1nc2c(cnn2C2CCOCC2)c(=O)[nH]1 [PF‐04447943, 6‐[(3S,4S)‐4‐methyl‐1‐(pyrimidin‐2‐ylmethyl)pyrrolidin‐3‐yl]‐1‐(tetrahydro‐2H‐pyran‐4‐yl)‐1,5‐dihydro‐4H‐pyrazolo[3,4‐d]pyrimidin‐4‐one]
- cGMP in mouse brain tissue [2]: accumulation of cGMP in mouse brain tissue
- dose proportionality of plasma exposure (AUC0‐12, Cmax) ([3]; 5 and 25 mg, day 1): dose proportional
- AUC0−12 (dn) ([3]; day 1, 5 mg): 48 (35) ng·h/mL/mg
- Cmax (dn) ([3]; day 1, 5 mg): 9.2 (39) ng/mL/mg
- AUC0−12 (dn) ([3]; day 1, 25 mg): 47 (29) ng·h/mL/mg
- Cmax (dn) ([3]; day 1, 25 mg): 9.9 (31) ng/mL/mg
- Tmax ([3]; 5 mg): 1.9 h
- Cmax ([3]; 5 mg, day 1, 5 mg): 45.8 ng/mL
- Tmax ([3]; 25 mg): 1 h
- Cmax ([3]; 25 mg, day 1, 25 mg): 248 ng/mL
- AUC(0-t) ([3]; 5 mg): 242 ng·h/mL
- AUC(0-t) ([3]; 25 mg): 1170 ng·h/mL
- number of neutrophil‐platelet aggregates (Townes SCD mice): decrease in neutrophil‐platelet aggregates
- change in HbF level (HbF and Hb levels): No significant changes
- reduction from baseline in size of neutrophil‐platelet aggregates ([4]; adjusted P = 0.018): 34%
- reduction from baseline in number of circulating monocyte‐platelet aggregates ([4]; adjusted P = 0.025): 52%
- reduction from baseline in number of neutrophil‐platelet aggregates ([4]; adjusted P = 0.095): 46%
- reduction from baseline in size of circulating monocyte‐platelet aggregates ([4]; adjusted P = 0.140): 36%
- cGMP in cerebral spinal fluid in the rat [5]: dose‐dependent increases
- patients who experienced sickle cell pain crisis ([6]; 5 mg twice daily): 14%
- treatment‐related AE: dizziness [6, 7]: 0%
- treatment‐related AE: fatigue [6, 7]: 0%
- treatment‐related AE: headache ([6]; 5 mg twice daily, up to 29 days, % of patients): 0%
- patients who experienced sickle cell pain crisis ([6]; 25 mg twice daily): 13%
- treatment‐related AE: dizziness ([6]; 25 mg twice daily, % of patients): 13%
- deaths during the study ([6]; 5 and 25 mg twice daily): No deaths occurred
- tolerability ([6]; 5 and 25 mg twice daily, 29‐day treatment period): well tolerated
- change in plasma cGMP levels (plasma cGMP): no significant changes
